Data reported in ChEMBL document CHEMBL1129329, “Structure-activity studies of 6-substituted decahydroisoquinoline-3-carboxylic acid AMPA receptor antagonists. 2. Effects of distal acid bioisosteric substitution, absolute stereochemical preferences, and in vivo activity” (J Med Chem, 1996).

Tests used:
[1] = molecular target: Glutamate receptor ionotropic, kainate; test: Antagonism at Ionotropic glutamate receptor kainate by inhibition of depolarizations induced by 10 uM kainic acid in rat cortical slice preparation.; type: functional
[2] = molecular target: Glutamate NMDA receptor; test: Antagonism at NMDA receptor by inhibition of depolarizations induced by 40 uM NMDA in rat cortical slice preparation.; type: functional
[3] = tested on: Mus musculus; test: Effective dose to block maximal electroshock-induced convulsions in mice, administered intraperitoneally; type: functional; settings: ip
[4] = molecular target: T1, Glutamate receptor ionotropic, AMPA (Rattus norvegicus, UniProt P19490+P19491+P19492+P19493); test: (§1) Binding affinity against Ionotropic glutamate receptor AMPA using [3H]AMPA 19755 radioligand; type: protein-complex assay
[5] = molecular target: T1, Glutamate receptor ionotropic, AMPA; test: Antagonism at AMPA receptor by inhibition of depolarizations induced by 40 uM AMPA in rat cortical slice preparation.; type: functional
[6] = tested on: Mus musculus; test: (§2) Effective dose to produce neurological impairments in mice using the horizontal screen assay, administered intraperitoneally; type: functional; settings: ip
Outline: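 Mice dosed intraperitoneally 30 min before testing were placed on a horizontal screen, which was then turned upside down. Unimpaired mice climb back to the top within 2 min; failure indicates neurological impairment. This was done before MES testing.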

[7] = molecular target: Glutamate NMDA receptor; test: Affinity of [3H]-CGS- 19755 radioligand to rat N-methyl-D-aspartate (NMDA) receptor; type: protein-complex assay
[8] = molecular target: Glutamate receptor ionotropic, kainate; test: Binding affinity against Ionotropic glutamate receptor kainate using [3H]-Kainic acid 19755 radioligand; type: protein-complex assay
Outline: (§3)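 Displacement of radioligand binding in rat cortical tissue: [3H]AMPA for AMPA sites, [3H]kainic acid for kainate sites. Assays run in triplicate unless otherwise indicated; some IC50 values come from a single assay.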

[9] = molecular target: T1, Glutamate receptor ionotropic, AMPA; test: Compound was tested for Ionotropic glutamate receptor AMPA antagonistic activity by measuring its ability to inhibit depolarizations induced by 40 uM AMPA in rat cortical slice preparation.; type: functional
[10] = molecular target: Glutamate NMDA receptor; test: Compound was tested for NMDA receptor antagonistic activity by measuring its ability to inhibit depolarizations induced by 40 uM NMDA in rat cortical slice preparation.; type: functional
[11] = tested on: Mus musculus; test: Effective dose to block ATPA-induced muscle rigidity in mice at a dose of 30 mg/kg administered intraperitoneally; settings: ip
[12] = molecular target: T1, Glutamate receptor ionotropic, AMPA; test: Compound was tested for AMPA receptor antagonistic activity by measuring its ability to inhibit depolarizations induced by 10 uM quisqualic acid in rat cortical slice preparation.; type: functional
[13] = molecular target: Glutamate receptor ionotropic, kainate; test: Compound was tested for Ionotropic glutamate receptor kainate antagonistic activity by measuring its ability to inhibit depolarizations induced by 10 uM kainic acid in rat cortical slice preparation.; type: functional
[14] = molecular target: Glutamate NMDA receptor (Rattus norvegicus) (UniProt P35439+Q00959+Q00960+Q00961+Q62645+Q8VHN2+Q9R1M7); test: Compound was tested for NMDA receptor antagonistic activity by measuring its ability to inhibit depolarizations induced by 40 uM NMDA in rat cortical slice preparation at 100 uM; type: functional
[15] = tested on: Mus musculus; test: as §2; type: functional; settings: ip; remark: listed apart in the source
Outline: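 Mice dosed ip 30 min beforehand are placed on a horizontal screen, which is then turned upside down. Unimpaired mice climb back to the top within 2 min.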

[16] = tested on: Mus musculus; test: Minimum effective dose to block the lethality induced by 200 mg/kg ip dose of NMDA; type: functional; settings: route intraperitoneal
Outline: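 Mice dosed ip 30 min before a 200 mg/kg ip NMDA challenge. Minimum effective dose is the lowest dose giving greater than 50% protection from lethality among all mice tested.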

[17] = tested on: Mus musculus; test: Effective dose to block lethality induced by 200 mg/kg ip dose of NMDA; type: functional; settings: route intraperitoneal
Outline: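 Mice dosed ip 30 min before a 200 mg/kg ip NMDA challenge; protection from lethality recorded and ED50 (mg/kg, ip) derived.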

[18] = tested on: Mus musculus; test: Effective dose to block ATPA-induced muscle rigidity in mice at a dose of 30mg/kg, administered intravenously; type: functional; settings: iv
Outline: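 Mice given test agent ip 30 min before iv challenge with ATPA (30 mg/kg), a systemic AMPA agonist that produces characteristic muscle rigidity.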

[19] = molecular target: T2, Glutamate receptor ionotropic, AMPA (Rattus norvegicus) (UniProt P19491+P19492+P19493+P19490); test: as §1; type: protein-complex assay; settings: concentration not given here; outline: as §3
[20] = molecular target: T2, Glutamate receptor ionotropic, AMPA (Rattus norvegicus); test: Compound was tested for AMPA receptor antagonistic activity by measuring its ability to inhibit depolarizations induced by 40 uM AMPA in rat cortical slice preparation at 100 uM; type: functional

IC50 [1]	IC50 [2]	IC50 [5]	IC50 [7]	IC50 [8]	SMILES	ED50 [3]	IC50 [4]	also measured
			29.4 µM	30.1 µM	O=C(O)[C@@H]1C[C@H]2C[C@@H](CSc3nn[nH]n3)CC[C@H]2CN1 (racemic)		0.9 µM	IC50 [9]: 19.8 µM; IC50 [10]: > 100 µM
			> 100 µM	27.9 µM	O=C(O)[C@H]1C[C@@H]2C[C@@H](CSc3nn[nH]n3)CC[C@@H]2CN1		17.8 µM	IC50 [13]: 29.1 µM; IC50 [9]: 9 µM; IC50 [10]: > 100 µM
					O=C(O)[C@@H]1C[C@H]2C[C@@H](CCc3nn[nH]n3)CC[C@H]2CN1			inhibition [14]: 60%
					O=C(O)[C@@H]1C[C@H]2C[C@@H](OCc3nn[nH]n3)CC[C@H]2CN1	24.7 mg/kg		ED50 [16]: 80 mg/kg; ED50 [11]: 30.6 mg/kg; ED50 [6]: 21 mg/kg
> 100 µM	> 100 µM	> 100 µM	> 100 µM	> 100 µM	O=C(O)[C@@H]1C[C@H]2C[C@@H](CNc3nn[nH]n3)CC[C@H]2CN1 (racemic)		> 100 µM	
71 µM	84 µM	19 µM	> 100 µM	> 100 µM	O=C(CC[C@H]1CC[C@H]2CN[C@H](C(=O)O)C[C@H]2C1)Nc1nn[nH]n1		72.6 µM	
					O=C(O)[C@@H]1C[C@H]2C[C@@H](c3nnn[nH]3)CC[C@H]2CN1	24.1 mg/kg		ED50 [17]: 19.4 mg/kg; ED50 [18]: 44.5 mg/kg
					O=C(O)[C@@H]1C[C@H]2C[C@@H](CCCc3nnn[nH]3)CC[C@H]2CN1	> 100 mg/kg		ED50 [11]: > 100 mg/kg; ED50 [6]: > 100 mg/kg
> 100 µM	> 100 µM		> 10 µM	> 100 µM	O=C(O)[C@@H]1C[C@H]2C[C@@H](Cn3nnc(S)n3)CC[C@H]2CN1 (racemic)			inhibition [19]: 57.9%; inhibition [20]: 55%
			76.9 µM		O=C(O)[C@@H]1C[C@H]2C[C@H](CCc3nnn[nH]3)CC[C@H]2CN1 (stereo in doubt; (-)49)			
100 µM	> 100 µM	31.4 µM	61.8 µM	> 100 µM	O=C(O)[C@@H]1C[C@H]2C[C@@H](CCS(=O)(=O)O)CC[C@H]2CN1		11.6 µM	

SMILES	IC50 [1]	IC50 [2]	IC50 [5]	IC50 [7]	IC50 [8]	ED50 [3]	IC50 [4]	also measured
O=C(O)[C@@H]1C[C@H]2C[C@@H](CS(=O)(=O)c3nnc[nH]3)CC[C@H]2CN1 (stereo in doubt; 36)	10 µM	> 100 µM	2.16 µM			9.5 mg/kg	1.7 µM	ED50 [6]: 25.2 mg/kg
O=C(O)CC[C@H]1CC[C@H]2CN[C@H](C(=O)O)C[C@H]2C1	> 100 µM	57 µM		43.9 µM	> 100 µM	> 100 mg/kg	27.8 µM	ED50 [11]: > 100 mg/kg; ED50 [6]: > 100 mg/kg; IC50 [12]: 42 µM
O=C(O)[C@@H]1C[C@H]2C[C@H](CCc3cc(O)no3)CC[C@H]2CN1				> 100 µM	> 100 µM	31.1 mg/kg	> 100 µM	ED50 [15]: > 100 mg/kg; ED50 [11]: 8.8 mg/kg
O=C(O)[C@@H]1C[C@H]2C[C@@H](CS(=O)(=O)c3nnc[nH]3)CC[C@H]2CN1 (stereo in doubt; (-)36)				> 100 µM	> 100 µM		0.6 µM	
O=C(O)CC[C@@H]1CC[C@H]2CN[C@H](C(=O)O)C[C@H]2C1	> 100 µM	> 100 µM	> 100 µM	> 100 µM	> 100 µM		> 100 µM	
